This is an account of results in ChEMBL document CHEMBL6134765, “Rapid identification of novel indolylarylsulfone derivatives as potent HIV-1 NNRTIs via miniaturized CuAAC click-chemistry-based combinatorial libraries” (RSC Med Chem, 2025).

The nature of data set [1]: Selectivity index, ratio of CC50 for cytotoxicity against human MT4 cells to EC50 for antiviral activity against wild-type HIV-1 IIIB infected in human MT4 cells. The format is toxicity, cell-based. As to conditions: read-out: Ratio CC50/EC50. Put shortly:
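Selectivity index is calculated as CC50 (mock-infected MT-4, MTT) divided by EC50 (HIV-1 IIIB protection of MT-4, MTT).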

Data set [2] deals with Human immunodeficiency virus type 1 reverse transcriptase (Human immunodeficiency virus 1) (UniProt Q72547). As to the kind of experiment: Inhibition of recombinant HIV-1 reverse transcriptase at 0.66 mM incubated for 1 hr by ELISA relative to control. The gist of the method: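 Each library compound was tested directly as the crude click mixture (diluted in DMSO to 2 mM per well) against HIV-1 RT at 0.66 mM, using an ELISA-based RT kit following the kit protocol. Blank controls held DMSO, TBTA, CuSO4·5H2O and sodium ascorbate. Inhibition is expressed as a percentage.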

The subject of data set [3] is Human immunodeficiency virus 1. As to the kind of experiment: Antiviral activity against wild-type HIV-1 IIIB infected in human MT4 cells incubated for 5 days by spectrophometry based MTT assay. The format is functional, organism-based. The note with it: Human immunodeficiency virus 1, IIIB, MT4, 120 h. Put shortly: (§1)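 MTT protection assay in MT-4 cells infected with HIV-1 IIIB or HIV-2 ROD. EC50 is the compound concentration giving 50% protection of the cultures against virus-induced cytotoxicity.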
For orientation: Tetrazolium dyes change colour on reduction, which living cells bring about.

For data set [4], the system named is Human immunodeficiency virus 1. Put plainly: Antiviral activity against HIV-1 harboring K103N mutant infected in human MT4 cells assessed as inhibition of virus induced cytotoxicity incubated for 5 days by spectrophometry based MTT assay. Format: functional, organism-based. The note with it: Human immunodeficiency virus 1, MT4, 120 h. The gist of the method:
(§2)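 MT-4 cells (from Dr. N. Yamamoto, Yamaguchi University) infected with single-mutant (L100I, K103N, Y181C, Y188L, E138K) or double-mutant (F227L/V106A; RES056 = K103N/Y181C) HIV-1 strains. Protection against virus-induced cytotoxicity was read by the MTT method. EC50 is the concentration giving 50% protection of the cell cultures.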

The subject of data set [5] is Human immunodeficiency virus 1. As to the kind of experiment: Antiviral activity against HIV-1 harboring RES056 mutant infected in human MT4 cells assessed as inhibition of virus induced cytotoxicity incubated for 5 days by spectrophometry based MTT assay. The format is functional, organism-based. As to conditions: Human immunodeficiency virus 1, MT4, 120 h. Put shortly:
as §2

The test system of data set [6] is Human immunodeficiency virus 1. Put plainly: Antiviral activity against HIV-1 harboring Y181C mutant infected in human MT4 cells assessed as inhibition of virus induced cytotoxicity incubated for 5 days by spectrophometry based MTT assay. Format: functional, organism-based. The note with it: Human immunodeficiency virus 1, MT4, 120 h. Put shortly: as §2
A short description of data set [7]: Cytotoxicity against human MT4 cells assessed as reduction in cell viability incubated for 5 days by MTT assay. Format: toxicity, cell-based. As to conditions: time 5 day. The gist of the method:
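Mock-infected MT-4 cultures were read by MTT for cell viability. CC50 is the concentration that reduces viability by 50%.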

The test system of data set [8] is Human immunodeficiency virus 1. As to the kind of experiment: Antiviral activity against HIV-1 harboring F227L/V106A double mutant infected in human MT4 cells assessed as inhibition of virus induced cytotoxicity incubated for 5 days by spectrophometry based MTT assay. The format is functional, organism-based. As to conditions: Human immunodeficiency virus 1, MT4, 120 h. Put shortly:
as §2

The subject of data set [9] is Human immunodeficiency virus 1. Put plainly: Antiviral activity against HIV-1 harboring L100I mutant infected in human MT4 cells assessed as inhibition of virus induced cytotoxicity incubated for 5 days by spectrophometry based MTT assay. Format: functional, organism-based. The note with it: Human immunodeficiency virus 1, MT4, 120 h. Put shortly:
as §2

For data set [10], the system named is Human immunodeficiency virus 2. Put plainly: Antiviral activity against HIV-2 ROD infected in human MT4 cells incubated for 5 days by spectrophotometry based MTT assay. As to conditions: Human immunodeficiency virus 2, ROD, MT4, 120 h. The format is functional, organism-based. Put shortly:
as §1

The test system of data set [11] is Human immunodeficiency virus 1. As to the kind of experiment: Antiviral activity against HIV-1 harboring E138K mutant infected in human MT4 cells assessed as inhibition of virus induced cytotoxicity incubated for 5 days by spectrophometry based MTT assay. Format: functional, organism-based. As to conditions: Human immunodeficiency virus 1, MT4, 120 h. Put shortly: as §2

The test system of data set [12] is Human immunodeficiency virus 1. As to the kind of experiment: Antiviral activity against HIV-1 harboring Y188L mutant infected in human MT4 cells assessed as inhibition of virus induced cytotoxicity incubated for 5 days by spectrophometry based MTT assay. Format: functional, organism-based. As to conditions: Human immunodeficiency virus 1, MT4, 120 h. Put shortly: as §2

Broadly, the inhibition is the change of the read-out against control, counted positive when it falls. A word on the EC50: it is the concentration at which the effect is half-maximal. The term CC50 denotes the concentration giving 50% cytotoxicity. In the case of `Cc1cc(C)cc(S(=O)(=O)c2c(C(=O)NCc3cn(Cc4cccc([N+](=O)[O-])c4)nn3)[nH]c3ccc(Cl)cc23)c1`, in data set [1], the selectivity ratio was above 939. In [2], the inhibition was above 85%. For the same molecule, the EC50 was 230 nM in data set [3]; 2840 nM in [4]; above 216 µM in [5]; 3040 nM in [6]; 9410 nM in data set [8]; 1900 nM in [9]. Also, the EC50 is above 216 µM in data set [10], 1300 nM in data set [11] and 152 µM in data set [12]. The CC50 at 120 h in [7] is above 216 µM.
For `Cc1cc(C)cc(S(=O)(=O)c2c(C(=O)NCc3cn(CC(=O)Nc4ccc(C(F)(F)F)cc4)nn3)[nH]c3ccc(Cl)cc23)c1`, the selectivity ratio in [1] is 148. In [2], the inhibition is above 85%. Further, the EC50 is 110 nM in [3]; 1720 nM in [4]; above 17 µM in [5]; above 7410 nM in data set [6]; above 17000 nM in [8]; 590 nM in data set [9]. The EC50 in data set [10] is above 17 µM; in data set [11] it was 2220 nM; in data set [12], 0.4 µM. Besides, in [7], the CC50 at 120 h came to 17 µM.
With `COC(=O)CCCn1cc(CNC(=O)c2[nH]c3ccc(Cl)cc3c2S(=O)(=O)c2cc(C)cc(C)c2)nn1`, the selectivity ratio in data set [1] came to 5810. In data set [2], the inhibition was above 85%. Moreover, the EC50 was 35 nM in data set [3]; 510 nM in data set [4]; above 206 µM in data set [5]; 580 nM in [6]; 1660 nM in data set [8]; 270 nM in data set [9]. Besides, the results for the EC50 in [10], in data set [11] and in data set [12] were above 206 µM, 50 nM and 9.04 µM, respectively. Moreover, the CC50 at 120 h in data set [7] was determined as 206 µM.
`Cc1cc(C)cc(S(=O)(=O)c2c(C(=O)NCc3cn(CC(=O)Nc4ccc(F)cc4)nn3)[nH]c3ccc(Cl)cc23)c1`: in [1], the selectivity ratio was 188. Besides, the inhibition in data set [2] was above 85%. For the same molecule, the EC50 in data set [3] was 87 nM; in [4], 2780 nM; in [5] it was above 16.2 µM; in data set [6], 1070 nM; in data set [8], 5090 nM; in data set [9], 530 nM. Moreover, the EC50 in [10] was above 16.2 µM; in data set [11], 560 nM; in data set [12], 14.1 µM. Besides, the CC50 at 120 h in data set [7] turned out to be 16.2 µM.
In the case of `Cc1cc(C)cc(S(=O)(=O)c2c(C(=O)NCc3cn(Cc4cccc(C#N)c4)nn3)[nH]c3ccc(Cl)cc23)c1`, the selectivity ratio in data set [1] is 2680. In addition, in [2], the inhibition is above 85%. Further, the EC50 in [3] was 62 nM; in [4], 1240 nM; in data set [5], above 166 µM; in data set [6], 1100 nM; in [8], 2960 nM; in data set [9] it was 340 nM. In addition, the figures for the EC50 in data set [10], in [11] and in data set [12] were above 166 µM, 350 nM and above 35.3 µM, respectively. In addition, the 50% cytotoxic concentration (CC50) at 120 h in [7] amounted to 166 µM.
As to `Cc1cc(C)cc(S(=O)(=O)c2c(C(=O)NCc3cn(Cc4ccccc4[N+](=O)[O-])nn3)[nH]c3ccc(Cl)cc23)c1`, the selectivity ratio in data set [1] is above 9120. The inhibition in [2] was above 85%. Besides, the concentration for a half-maximal effect (EC50) was 24 nM in [3]; 510 nM in data set [4]; above 194 µM in data set [5]; 290 nM in [6]; 1560 nM in data set [8]; 150 nM in data set [9]. The values for the EC50 in data set [10], in data set [11] and in data set [12] were above 216 µM, 150 nM and 20.8 µM, respectively. Besides, the half-maximal cytotoxic concentration (CC50) at 120 h in [7] is above 216 µM.
In the case of `CCOC(=O)Cn1cc(CNC(=O)c2[nH]c3ccc(Cl)cc3c2S(=O)(=O)c2cc(C)cc(C)c2)nn1`, the selectivity ratio in [1] was above 7330. Besides, in data set [2], the inhibition was above 85%. Besides, the 50% effective concentration (EC50) in data set [3] was determined as 32 nM; in data set [4] it was 340 nM; in [5], 204 µM; in [6] it was 630 nM; in data set [8], 1700 nM; in [9], 170 nM. The EC50 in data set [10] is 226 µM; in data set [11], 100 nM; in data set [12] it was 33.4 µM. Further, the CC50 at 120 h in data set [7] is above 236 µM.
Regarding `Cc1cc(C)cc(S(=O)(=O)c2c(C(=O)NCc3cn(CC(=O)Nc4ccc(Br)cc4)nn3)[nH]c3ccc(Cl)cc23)c1`, the selectivity ratio in [1] was 231. The inhibition in [2] was above 85%. The EC50 was 68 nM in data set [3]; 1500 nM in data set [4]; above 15.8 µM in data set [5]; 540 nM in data set [6]; 1870 nM in data set [8]; 380 nM in [9]. The EC50 in [10] is above 15.8 µM; in [11], 150 nM; in data set [12], 4.08 µM. Also, the CC50 at 120 h in [7] turned out to be 15.8 µM.
